Assay results: ChEMBL document CHEMBL1681713, “Lead detoxification activities and ADMET hepatotoxicities of a class of novel 5-(1-carbonyl-L-amino-acid)-2,2-dimethyl-[1,3]dithiolane-4-carboxylic acids” (Bioorg Med Chem Lett, 2011)

Tests used:
Liver [1] = assay: Toxicity in mouse assessed as effect on manganese level in liver per gram of organ at 0.4 mmol/kg, ip qd for 5 days; format: organism-based; details: in vivo, 120 h
Brain [2] = assay: Toxicity in mouse assessed as effect on calcium level in brain per gram of organ at 0.4 mmol/kg, ip qd for 5 days; format: organism-based; details: in vivo, 120 h
Kidney [3] = assay: Toxicity in mouse assessed as effect on iron level in kidney per gram of organ at 0.4 mmol/kg, ip qd for 5 days; format: organism-based; details: in vivo, 120 h
Liver [4] = assay: Toxicity in mouse assessed as effect on iron level in liver per gram of organ at 0.4 mmol/kg, ip qd for 5 days; format: organism-based; details: in vivo, 120 h
Liver [5] = assay: Toxicity in mouse assessed as effect on calcium level in liver per gram of organ at 0.4 mmol/kg, ip qd for 5 days; format: organism-based; details: in vivo, 120 h
Caco-2 = assay: Efflux ratio of permeability […] in human Caco2 cells at 4 mM up to 120 mins by HPLC analysis; format: ADME, cell-based; details: caco-2, 2 h, 4000 µM
How it was run: (§1)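 Permeability measured across Caco-2 cell monolayers.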

Brain [6] = assay: Toxicity in mouse assessed as effect on copper level in brain per gram of organ at 0.4 mmol/kg, ip qd for 5 days; format: organism-based; details: in vivo, 120 h
Kidney [7] = assay: Toxicity in mouse assessed as effect on copper level in kidney per gram of organ at 0.4 mmol/kg, ip qd for 5 days; format: organism-based; details: in vivo, 120 h
Brain [8] = assay: Toxicity in mouse assessed as effect on iron level in brain per gram of organ at 0.4 mmol/kg, ip qd for 5 days; format: organism-based; details: in vivo, 120 h
[9] = Detoxification activity against lead-induced toxicity in mouse assessed as reduction lead level in feces at 0.4 mmol/kg, ip qd for 5 days measured 24 hrs last post dose by synchrotron X-ray fluorescence analysis; format: functional
How it was run: (§2)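 Lead-loaded mice were given normal saline vehicle, DL-penicillamine or NaDMS (positive controls), or test agent, each at 0.4 mmol/kg; n = 12 per group. Lead was measured in feces and urine and reported as mean ± SD µg Pb/g excrement against the NS group.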

Kidney [10] = assay: Toxicity in mouse assessed as effect on zinc level in kidney per gram of organ at 0.4 mmol/kg, ip qd for 5 days; format: organism-based; details: in vivo, 120 h
Femur = assay: Detoxification activity against lead-induced toxicity in mouse assessed as reduction lead level in femurs per gram of organ at 0.4 mmol/kg, ip qd for 5 days measured 24 hrs last post dose by synchrotron X-ray fluorescence analysis; format: functional
How it was run: (§3)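 Lead-loaded mice were given normal saline vehicle (negative control) or test agent at 0.2, 0.4 or 0.6 mmol/kg. Lead was measured in liver, kidney, left femur and brain and reported as mean ± SD µg Pb/g organ against the NS group.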

[11] = Apparent permeability from basolateral to apical side of human Caco2 cells at 4 mM up to 120 mins by HPLC analysis; format: ADME, cell-based; details: Caco-2; how it was run: as §1
Liver [12] = assay: Detoxification activity against lead-induced toxicity in mouse assessed as reduction lead level in liver per gram of organ at 0.4 mmol/kg, ip qd for 5 days measured 24 hrs last post dose by synchrotron X-ray fluorescence analysis; format: functional; how it was run: as §3
Brain [13] = assay: Detoxification activity against lead-induced toxicity in mouse assessed as reduction lead level in brain per gram of organ at 0.4 mmol/kg, ip qd for 5 days measured 24 hrs last post dose by synchrotron X-ray fluorescence analysis; format: functional; how it was run: as §3
Kidney [14] = assay: Detoxification activity against lead-induced toxicity in mouse assessed as reduction lead level in kidney per gram of organ at 0.4 mmol/kg, ip qd for 5 days measured 24 hrs last post dose by synchrotron X-ray fluorescence analysis; format: functional; how it was run: as §3
Kidney [15] = assay: Toxicity in mouse assessed as effect on calcium level in kidney per gram of organ at 0.4 mmol/kg, ip qd for 5 days; format: organism-based; details: in vivo, 120 h
[16] = Apparent permeability from apical to basolateral side of human Caco2 cells at 4 mM up to 120 mins by HPLC analysis; format: ADME, cell-based; details: Caco-2; how it was run: as §1
Brain [17] = assay: Toxicity in mouse assessed as effect on zinc level in brain per gram of organ at 0.4 mmol/kg, ip qd for 5 days; format: organism-based; details: in vivo, 120 h
Kidney [18] = assay: Toxicity in mouse assessed as effect on manganese level in kidney per gram of organ at 0.4 mmol/kg, ip qd for 5 days; format: organism-based; details: in vivo, 120 h
Mus musculus = assay: Toxicity in mouse assessed as change in bodyweight at 0.4 mmol/kg, ip qd for 5 days; format: organism-based; details: in vivo, 120 h
How it was run: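 Lead-loaded mice were given normal saline vehicle or test agent at 0.4 mmol/kg. Body weights were recorded and compared with the NS group to assess growth.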

Liver [19] = assay: Toxicity in mouse assessed as effect on copper level in liver per gram of organ at 0.4 mmol/kg, ip qd for 5 days; format: organism-based; details: in vivo, 120 h
Liver [20] = assay: Toxicity in mouse assessed as effect on zinc level in liver per gram of organ at 0.4 mmol/kg, ip qd for 5 days; format: organism-based; details: in vivo, 120 h
Brain [21] = assay: Toxicity in mouse assessed as effect on manganese level in brain per gram of organ at 0.4 mmol/kg, ip qd for 5 days; format: organism-based; details: in vivo, 120 h
[22] = Detoxification activity against lead-induced toxicity in mouse assessed as reduction lead level in urine at 0.4 mmol/kg, ip qd for 5 days measured 24 hrs last post dose by synchrotron X-ray fluorescence analysis; format: functional; how it was run: as §2

SMILES | Ratio (Caco-2) | Papp B→A at 2 h, 4000 µM [11] [×10⁻⁶ cm/s] | Papp A→B at 2 h, 4000 µM [16] [×10⁻⁶ cm/s] | Activity (Liver [1]) [µg/g] | Activity (Brain [2]) [µg/g] | Activity (Kidney [3]) [µg/g] | Activity (Liver [4]) [µg/g] | Activity (Liver [5]) [µg/g] | Activity (Brain [6]) [µg/g] | Activity (Kidney [7]) [µg/g] | Activity (Brain [8]) [µg/g] | Activity [9] [µg/g] | Activity (Kidney [10]) [µg/g] | Activity (Femur) [µg/g] | Activity (Liver [12]) [µg/g] | Activity (Brain [13]) [µg/g] | Activity (Kidney [14]) [µg/g] | Activity (Kidney [15]) [µg/g] | Activity (Brain [17]) [µg/g] | Activity [22] [µg/g] | other results
CC[C@H](C)[C@H](NC(=O)C1SC(C)(C)SC1C(=O)O)C(=O)O (stereo not given in full) | 2.9 | 4.91 | 14.2 | 1.34 | 69 | 92.98 | 152.94 | 59.96 | 2.48 | 3.54 | 56.49 | 4.1 | 27.41 | 14.32 | 5 | 1.42 | 6.49 | 75.99 | 33 | 2.42 | Activity (Kidney [18]): 1.44 µg/g; Activity (Mus musculus): 30.6 g; Activity (Liver [19]): 3.73 µg/g; Activity (Liver [20]): 36.79 µg/g; Activity (Brain [21]): 0.75 µg/g
CC1(C)SC(C(=O)O)C(C(=O)NCC(=O)O)S1 (stereo not given) |  |  |  | 1.29 | 71.4 | 94.4 | 154.3 | 60.01 | 2.5 | 3.62 | 57.03 | 4.53 | 27.68 | 20.82 | 3.29 | 1.39 | 6.68 | 76.17 | 34.31 | 2.07 | Activity (Kidney [18]): 1.31 µg/g; Activity (Mus musculus): 30.4 g; Activity (Liver [19]): 3.58 µg/g; Activity (Liver [20]): 36.35 µg/g; Activity (Brain [21]): 0.74 µg/g
CC1(C)SC(C(=O)O)C(C(=O)O)S1 (stereo not given) | 2.91 | 4.68 | 13.7 | 1.36 | 71.33 | 95.1 | 152.9 | 58.87 | 2.42 | 3.4 | 56.6 | 4.57 | 28 | 15.47 | 4.02 | 1.42 | 7.12 | 75.94 | 34.54 | 1.93 | Activity (Kidney [18]): 1.3 µg/g; Activity (Mus musculus): 29 g; Activity (Liver [19]): 3.61 µg/g; Activity (Liver [20]): 36.66 µg/g; Activity (Brain [21]): 0.7 µg/g

Second part, led by results:

Ratio (Caco-2) | Papp B→A at 2 h, 4000 µM [11] [×10⁻⁶ cm/s] | Papp A→B at 2 h, 4000 µM [16] [×10⁻⁶ cm/s] | SMILES | Activity (Liver [1]) [µg/g] | Activity (Brain [2]) [µg/g] | Activity (Kidney [3]) [µg/g] | Activity (Liver [4]) [µg/g] | Activity (Liver [5]) [µg/g] | Activity (Brain [6]) [µg/g] | Activity (Kidney [7]) [µg/g] | Activity (Brain [8]) [µg/g] | Activity [9] [µg/g] | Activity (Kidney [10]) [µg/g] | Activity (Femur) [µg/g] | Activity (Liver [12]) [µg/g] | Activity (Brain [13]) [µg/g] | Activity (Kidney [14]) [µg/g] | Activity (Kidney [15]) [µg/g] | Activity (Brain [17]) [µg/g] | Activity [22] [µg/g] | other results
3.23 | 5.15 | 16.6 | CC1(C)SC(C(=O)O)C(C(=O)N[C@@H](CC(N)=O)C(=O)O)S1 (stereo not given in full) | 1.38 | 71.3 | 94.84 | 153.07 | 60.41 | 2.58 | 3.72 | 57.5 | 4.71 | 28.13 | 16.62 | 3.99 | 0.58 | 7.06 | 76.36 | 34.95 | 2.12 | Activity (Kidney [18]): 1.42 µg/g; Activity (Mus musculus): 31.3 g; Activity (Liver [19]): 3.74 µg/g; Activity (Liver [20]): 37.92 µg/g; Activity (Brain [21]): 0.69 µg/g
3.11 | 5.05 | 15.7 | CSCC[C@H](NC(=O)C1SC(C)(C)SC1C(=O)O)C(=O)O (stereo not given in full) | 1.39 | 70.51 | 93.88 | 153.33 | 59.64 | 2.41 | 3.65 | 56.6 | 4.35 | 27.79 | 13.71 | 3.51 | 0.91 | 6.36 | 77.39 | 33.66 | 2.26 | Activity (Kidney [18]): 1.37 µg/g; Activity (Mus musculus): 30 g; Activity (Liver [19]): 3.59 µg/g; Activity (Liver [20]): 36.78 µg/g; Activity (Brain [21]): 0.73 µg/g
1.1 | 10 | 11 | O=C([O-])C(S)C(S)C(=O)[O-].[Na+].[Na+] (stereo not given) |  |  |  |  |  |  |  |  | 4.59 |  | 14.31 | 4.75 | 1.72 | 6.23 |  |  | 1.79 | 
1.14 | 11.5 | 13.1 | CC(C)(S)C(N)C(=O)O (racemic) [DL-PENICILLAMINE] |  |  |  |  |  |  |  |  | 3.26 |  | 14.99 | 3.52 | 1.61 | 7.24 |  |  | 1.94 | 
